Results taken from ChEMBL document CHEMBL1131485, “Novel potent and selective central 5-HT3 receptor ligands provided with different intrinsic efficacy. 1. Mapping the central 5-HT3 receptor binding site by arylpiperazine derivatives” (J Med Chem, 1998).

Columns and labels:
[1] = molecular target: T1, Serotonin 3 (5-HT3) receptor (Rattus norvegicus, UniProt P35563+Q9JJ16); experiment: Ability to displace [3H]granisetron specifically bound to 5-hydroxytryptamine 3 receptor in rat cortical membrane; format: cell membranes
T1 sequence (P35563 whole entry): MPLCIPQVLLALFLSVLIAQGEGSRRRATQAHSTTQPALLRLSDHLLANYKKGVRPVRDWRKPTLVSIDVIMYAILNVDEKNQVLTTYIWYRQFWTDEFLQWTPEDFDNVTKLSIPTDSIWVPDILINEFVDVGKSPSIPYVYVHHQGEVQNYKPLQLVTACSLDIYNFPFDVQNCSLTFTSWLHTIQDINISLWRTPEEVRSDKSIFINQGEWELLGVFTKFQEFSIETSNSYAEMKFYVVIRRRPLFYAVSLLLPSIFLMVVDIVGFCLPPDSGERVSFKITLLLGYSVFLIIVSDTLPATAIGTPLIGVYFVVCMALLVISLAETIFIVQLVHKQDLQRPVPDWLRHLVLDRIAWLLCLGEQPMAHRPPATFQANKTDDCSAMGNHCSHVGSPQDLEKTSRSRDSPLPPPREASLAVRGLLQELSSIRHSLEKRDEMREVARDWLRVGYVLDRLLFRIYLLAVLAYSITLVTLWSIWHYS
T1 sequence (Q9JJ16 whole entry): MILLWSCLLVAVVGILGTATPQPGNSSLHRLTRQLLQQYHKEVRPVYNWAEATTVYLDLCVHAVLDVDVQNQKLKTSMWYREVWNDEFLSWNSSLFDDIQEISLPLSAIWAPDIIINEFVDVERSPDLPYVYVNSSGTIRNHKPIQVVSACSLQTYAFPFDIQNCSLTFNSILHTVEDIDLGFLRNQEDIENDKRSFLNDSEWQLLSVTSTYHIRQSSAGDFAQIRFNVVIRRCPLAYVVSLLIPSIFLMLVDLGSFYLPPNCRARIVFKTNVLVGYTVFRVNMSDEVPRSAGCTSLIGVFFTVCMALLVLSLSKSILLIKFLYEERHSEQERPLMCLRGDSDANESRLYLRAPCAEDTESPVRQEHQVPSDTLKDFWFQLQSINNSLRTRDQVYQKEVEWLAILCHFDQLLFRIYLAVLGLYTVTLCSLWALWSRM
Procedure, shortened: (§1)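 Cortex and hippocampus of male Wistar rats homogenized in 50 mM Hepes pH 7.4 and assayed in 50 mM Hepes HCl pH 7.4. Filtered on GF/B presoaked in 0.1% polyethylenimine. Ki by Cheng-Prusoff from IC50. Mean ± SEM of three.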

[2] = molecular target: T1, Serotonin 3 (5-HT3) receptor; experiment: Binding affinity at 5-hydroxytryptamine 3 receptor in rat cortical membrane by [3H]graniestron displacement.; format: cell membranes; procedure, shortened: as §1
[3] = molecular target: 5-hydroxytryptamine receptor 1B (Rattus norvegicus, UniProt P28564); experiment: Ability to displace [3H]5-HT bound to 5-hydroxytryptamine 1B receptor in rat striatum; format: tissue-based
Procedure, shortened: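 Striatal membranes from male Wistar rats in 50 mM Tris HCl pH 7.7 with 10 μM pargyline, 4 mM CaCl2 and 0.1% ascorbic acid. Filtration and scintillation counting. Ki from IC50 via Cheng-Prusoff. Mean ± SEM, n=3.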

[4] = molecular target: T2, 5-hydroxytryptamine receptor 2C (Rattus norvegicus, UniProt P08909); experiment: Ability to displace [3H]mesulergine bound to 5-hydroxytryptamine 2C receptor in rat cortex; format: tissue-based
T2 sequence (P08909 whole entry): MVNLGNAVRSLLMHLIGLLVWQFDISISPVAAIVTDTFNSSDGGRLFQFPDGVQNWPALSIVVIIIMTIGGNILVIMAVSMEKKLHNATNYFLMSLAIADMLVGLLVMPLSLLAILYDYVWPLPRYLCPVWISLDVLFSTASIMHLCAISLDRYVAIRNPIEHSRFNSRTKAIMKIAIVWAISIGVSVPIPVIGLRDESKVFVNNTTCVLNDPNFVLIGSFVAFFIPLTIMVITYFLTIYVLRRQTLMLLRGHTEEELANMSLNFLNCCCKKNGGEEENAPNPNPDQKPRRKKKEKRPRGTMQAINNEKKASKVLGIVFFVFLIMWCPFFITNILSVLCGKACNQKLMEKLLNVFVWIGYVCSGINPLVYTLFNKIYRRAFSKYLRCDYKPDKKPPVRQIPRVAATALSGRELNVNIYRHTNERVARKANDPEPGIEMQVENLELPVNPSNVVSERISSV
Procedure, shortened: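 Cortical membranes from male Wistar rats in 50 mM Tris HCl pH 7.7 with 10 μM pargyline, 4 mM CaCl2 and 0.1% ascorbic acid. Nonspecific binding with 1 μM mianserine. Filtration assay. Ki from IC50 via Cheng-Prusoff. Mean ± SEM, n=3.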

[5] = molecular target: Sodium-dependent serotonin transporter (Rattus norvegicus, UniProt P31652); experiment: Ability to displace [3H]paroxetine bound to Serotonin transporter receptor in rat forebrain
Procedure, shortened: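 Rat forebrain membranes (male Wistar), stored at -80 °C, in 50 mM Tris HCl pH 7.4. Nonspecific binding with 1 μM 6-nitroquipazine. Filtered on GF/B presoaked in 0.5% polyethylenimine. Ki from IC50 via Cheng-Prusoff. Mean ± SEM of three.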

[6] = molecular target: T3, 5-hydroxytryptamine receptor 1A (Rattus norvegicus, UniProt P19327); experiment: Ability to displace [3H]- -OH-DPAT bound to 5-hydroxytryptamine 1A receptor in rat hippocampus; format: tissue-based
T3 sequence (P19327 whole entry): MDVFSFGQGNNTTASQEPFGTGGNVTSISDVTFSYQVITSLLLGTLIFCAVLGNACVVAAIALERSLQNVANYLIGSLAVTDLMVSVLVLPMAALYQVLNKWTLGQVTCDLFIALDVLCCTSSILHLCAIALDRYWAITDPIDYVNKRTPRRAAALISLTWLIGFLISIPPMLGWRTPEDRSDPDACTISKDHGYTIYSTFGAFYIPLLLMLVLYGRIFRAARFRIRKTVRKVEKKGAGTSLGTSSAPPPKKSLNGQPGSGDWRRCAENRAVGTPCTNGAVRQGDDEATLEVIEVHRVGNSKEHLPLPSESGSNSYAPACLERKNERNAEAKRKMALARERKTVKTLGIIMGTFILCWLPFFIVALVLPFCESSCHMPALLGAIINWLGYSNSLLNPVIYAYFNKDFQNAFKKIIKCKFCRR
Procedure, shortened: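 Male Wistar rat hippocampal membranes in 50 mM Tris HCl pH 7.4. Stopped by GF/B filtration, counted by scintillation. IC50 from competition curves, converted to Ki by Cheng-Prusoff. Mean ± SEM of three determinations.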

[7] = molecular target: 5-hydroxytryptamine receptor 2A (Rattus norvegicus, UniProt P14842); experiment: Ability to displace [3H]ketanserin bound to 5-hydroxytryptamine 2A receptor in rat pre-frontal cortex; format: tissue-based
Procedure, shortened: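 Rat prefrontal cortex membranes (male Wistar) in 50 mM Tris HCl pH 7.7. […] Nonspecific binding with 3 μM ketanserin. Filtered and counted by scintillation. IC50 converted to Ki via Cheng-Prusoff. Mean ± SEM of three determinations.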

Chain of 5-hydroxytryptamine receptor 2A (P14842 whole entry): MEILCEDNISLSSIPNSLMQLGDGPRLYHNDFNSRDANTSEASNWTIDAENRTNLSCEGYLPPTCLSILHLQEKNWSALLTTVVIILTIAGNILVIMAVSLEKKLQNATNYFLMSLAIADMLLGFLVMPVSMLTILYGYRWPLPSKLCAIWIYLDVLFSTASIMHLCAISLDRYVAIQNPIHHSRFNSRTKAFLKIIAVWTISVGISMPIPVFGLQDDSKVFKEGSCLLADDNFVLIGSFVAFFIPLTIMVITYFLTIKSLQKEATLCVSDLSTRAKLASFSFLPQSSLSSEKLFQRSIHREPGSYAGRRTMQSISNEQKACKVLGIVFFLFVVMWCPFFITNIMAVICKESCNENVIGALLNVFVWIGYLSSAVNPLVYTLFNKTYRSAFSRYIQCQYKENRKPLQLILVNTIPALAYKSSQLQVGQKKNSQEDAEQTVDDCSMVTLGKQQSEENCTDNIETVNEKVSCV
Chain of 5-hydroxytryptamine receptor 1B (P28564 whole entry): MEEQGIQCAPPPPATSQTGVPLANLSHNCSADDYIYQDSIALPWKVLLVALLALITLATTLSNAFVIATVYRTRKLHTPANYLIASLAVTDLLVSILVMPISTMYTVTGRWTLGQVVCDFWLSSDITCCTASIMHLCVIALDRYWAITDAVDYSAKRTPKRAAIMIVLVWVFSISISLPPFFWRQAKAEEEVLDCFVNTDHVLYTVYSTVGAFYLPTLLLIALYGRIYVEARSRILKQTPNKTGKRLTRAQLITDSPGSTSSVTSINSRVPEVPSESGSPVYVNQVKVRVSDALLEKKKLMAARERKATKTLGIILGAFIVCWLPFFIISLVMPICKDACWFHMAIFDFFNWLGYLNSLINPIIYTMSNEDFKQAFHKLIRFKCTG
Chain of Sodium-dependent serotonin transporter (P31652 whole entry): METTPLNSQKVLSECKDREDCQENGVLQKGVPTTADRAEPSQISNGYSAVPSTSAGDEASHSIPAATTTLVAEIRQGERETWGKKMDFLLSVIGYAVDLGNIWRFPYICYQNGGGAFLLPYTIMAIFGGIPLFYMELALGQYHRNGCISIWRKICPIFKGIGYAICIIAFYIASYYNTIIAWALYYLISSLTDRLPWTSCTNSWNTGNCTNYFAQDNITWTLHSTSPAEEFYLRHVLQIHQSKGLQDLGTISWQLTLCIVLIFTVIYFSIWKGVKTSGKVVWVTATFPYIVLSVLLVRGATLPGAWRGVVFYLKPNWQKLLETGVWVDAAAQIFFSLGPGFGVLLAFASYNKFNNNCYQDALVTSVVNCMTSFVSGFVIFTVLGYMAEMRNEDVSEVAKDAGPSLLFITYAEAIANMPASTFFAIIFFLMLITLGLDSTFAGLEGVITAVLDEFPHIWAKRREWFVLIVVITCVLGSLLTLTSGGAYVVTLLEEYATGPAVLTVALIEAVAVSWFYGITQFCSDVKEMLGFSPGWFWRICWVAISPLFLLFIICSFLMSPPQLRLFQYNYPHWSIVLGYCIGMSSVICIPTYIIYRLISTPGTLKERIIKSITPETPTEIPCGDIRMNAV

Compound | Ki [1] | Ki [2] | further results
CN1CCN(c2ccc3ccccc3n2)CC1 | 0.003 µM | 0.00302 µM | 
c1ccc2nc(N3CCNCC3)ccc2c1 [QUIPAZINE] |  |  | Ki [3]: 0.31 µM; Ki [4]: 0.19 µM
O=[N+]([O-])c1ccc2nc(N3CCNCC3)ccc2c1 [6-NITROQUIPAZINE] | 0.058 µM |  | Ki [5]: 0.00012 µM
C[N+]1(C)CCN(c2nc3ccccc3c3c2CCCC3)CC1 | 0.013 µM |  | 
CN1CCN(c2ccc3c(n2)-c2ccccc2CCC3)CC1 | > 0.55 µM |  | Log Ki [2]: < -6.26
CN1CCN(c2ccc3c(n2)-c2ccccc2C3)CC1 | 0.014 µM | 0.0141 µM | Ki [3]: 3.8 µM; Ki [6]: 5.7 µM; Ki [7]: 2.6 µM; Ki [5]: 0.059 µM; Ki [4]: 16 µM
c1ccc2c3c(c(N4CCOCC4)nc2c1)CCCC3 | > 17 µM |  | 
CN1CCN(c2cccc(C34C[C@H]5C[C@@H](C3)C[C@@H](C4)C5)n2)CC1 | > 0.55 µM |  | Log Ki [2]: < -6.26
CCCN(CCC)C1CCc2cccc(O)c2C1 (stereo not given) [8-OH-DPAT] | 0.0012 µM |  | 

Further lines, with some results ahead:

Ki [1] | Ki [2] | Compound | further results
0.2 µM | 0.2 µM | CN1CCN(c2ccc3c(n2)-c2ccccc2CC3)CC1 | 
0.0019 µM | 0.00191 µM | CN1CCN(c2nc3ccccc3c3ccccc23)CC1 | 
0.011 µM |  | c1ccc(CN2CCN(c3nc4ccccc4c4c3CCCC4)CC2)cc1 | 
0.0017 µM |  | c1ccc2c3c(c(N4CCNCC4)nc2c1)CCCC3 | 
0.11 µM | 0.11 µM | CN1CCN(c2nc3c(c4c2CCCC4)CCCC3)CC1 | 
0.0048 µM |  | CN1CCCN(c2nc3ccccc3c3c2CCCC3)CC1 | 
0.00083 µM | 0.000832 µM | CN1CCN(c2nc3ccccc3c3c2CC2CCC3C2)CC1 (stereo not given) | Ki [3]: 2.3 µM; Ki [6]: 2.4 µM; Ki [7]: 3.7 µM; Ki [5]: 24 µM; Ki [4]: 2.8 µM
0.83 µM | 0.832 µM | CN1CCN(c2ccc3c(n2)CCc2ccccc2-3)CC1 | 
0.66 µM | 0.661 µM | CN1CCN(c2ccc3c(n2)C2CCCCC2CC3)CC1 (stereo not given) | 
0.2 µM | 0.2 µM | CN1CCN(c2ccc3ccc4ccccc4c3n2)CC1 | 
0.00023 µM | 0.000229 µM | CN1CCN(c2nc3ccccc3c3c2CCCC3)CC1 | Ki [3]: > 4 µM; Ki [6]: 2.8 µM; Ki [7]: 3 µM; Ki [5]: 12 µM; Ki [4]: 4.4 µM
0.0019 µM |  | CCN1CCN(c2nc3ccccc3c3c2CCCC3)CC1 | 
